Values after ≈ are worked out from the molar mass of the structure shown.
Columns and labels:
[1] = system: Pseudomonas aeruginosa; experiment: Antimicrobial activity against Pseudomonas aeruginosa ATCC 10145 after 24 hrs by broth microdilution method; format: functional; conditions: ATCC 10145, 24 h
Method in brief: (§1)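 Broth microdilution in tubes. Compounds were dissolved at 10 mg in 1 mL DMSO and diluted in Mueller-Hinton Broth for bacteria or Sabouraud Liquid Medium for yeasts and A. niger. Final concentrations were 1–500 µg/mL (1, 2, 4, 8, 16, 31.25, 62.5, 125, 250, 500), with DMSO at most 1% v/v. Inoculum was 10^5 cfu/mL, incubated at 37 °C for 24 h. MIC was the lowest concentration giving complete growth inhibition. Media and media-plus-DMSO served as growth controls.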

[2] = system: Staphylococcus aureus; experiment: Antimicrobial activity against Staphylococcus aureus ATCC 11632 after 24 hrs by broth microdilution method; format: functional; conditions: ATCC 11632, 24 h; method in brief: as §1
[3] = system: Bacillus subtilis; experiment: Antimicrobial activity against Bacillus subtilis ATCC 60511 after 24 hrs by broth microdilution method; format: functional; conditions: ATCC 60511, 24 h; method in brief: as §1
[4] = system: Escherichia coli; experiment: Antimicrobial activity against Escherichia […] after 24 hrs by broth microdilution method; format: functional; method in brief: as §1
[5] = system: Aspergillus niger; experiment: Antimicrobial activity against Aspergillus niger ATCC 6275 after 24 hrs by broth microdilution method; format: functional; conditions: ATCC 6275, 24 h; method in brief: as §1
[6] = system: Klebsiella pneumoniae; experiment: Antimicrobial activity against Klebsiella pneumoniae ATCC 10031 after 24 hrs by broth microdilution method; format: functional; conditions: ATCC 10031, 24 h; method in brief: as §1
[7] = system: Mycobacterium tuberculosis; experiment: Antitubercular activity against Mycobacterium tuberculosis H37Rv after 21 days by broth dilution assay; format: functional; conditions: 504 h
Method in brief: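 H37Rv frozen stock in Middlebrook 7H9 broth with 10% albumin-dextrose-catalase and 0.2% glycerol, thawed and diluted to 10⁵ cfu mL⁻¹. Compounds dissolved in DMSO, diluted in broth (final DMSO 1.3%). U-tubes inoculated, incubated 37 °C for 21 days. Growth scored visually against drug-free and inoculum-free controls and isoniazid. MIC = lowest concentration inhibiting […] of starting population.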

[8] = system: Saccharomyces cerevisiae; experiment: Antimicrobial activity against Saccharomyces cerevisiae ATCC 9763 after 24 hrs by broth microdilution method; format: functional; conditions: ATCC 9763, 24 h; method in brief: as §1
[9] = system: Candida tropicalis; experiment: Antimicrobial activity against Candida tropicalis ATCC 1369 after 24 hrs by broth microdilution method; format: functional; conditions: ATCC 1369, 24 h; method in brief: as §1
[10] = system: Enterococcus faecalis; experiment: Antimicrobial activity against Streptococcus faecalis ATCC 14506 after 24 hrs by broth microdilution method; format: functional; conditions: ATCC 14506, 24 h; method in brief: as §1
[11] = system: A549; experiment: Cytotoxicity against human A549 cell at 250 uM by MTT assay; format: cell-based; conditions: a549, 250 µM
Method in brief: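 A549 lung adenocarcinoma cells were grown with 10% and 0.2% FBS. Compounds were held as 10 mM DMSO stocks and diluted in culture medium; cells were treated at 250 µM. Viability was read by MTT reduction against untreated cells and a DMSO vehicle control. The work was done as two experiments, each with triplicate readings.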

Row | SMILES | MIC [1] [µg/mL] | MIC [2] [µg/mL] | MIC [3] [µg/mL] | MIC [4] [µg/mL] | MIC [5] [µg/mL] | MIC [6] [µg/mL] | MIC [7] [µg/mL] | MIC [8] [µg/mL] | MIC [9] [µg/mL] | MIC [10] [µg/mL] | Activity [11]
1 | C/C(=N/NC(=O)c1nc(C(C)C)cs1)c1ccc(Cl)cc1 | 125 (≈ 388 µM) | 125 (≈ 388 µM) | 31.2 (≈ 97.1 µM) | 125 (≈ 388 µM) | 125 (≈ 388 µM) | 125 (≈ 388 µM) | 62.5 (≈ 194 µM) | 125 (≈ 388 µM) | 125 (≈ 388 µM) | 125 (≈ 388 µM) | 
2 | COc1cc(/C=N/NC(=O)c2nc(C(C)C)cs2)cc(OC)c1OC | 31.2 (≈ 86 µM) | 500 (≈ 1380 µM) | 125 (≈ 344 µM) | 125 (≈ 344 µM) | 31.2 (≈ 86 µM) | 125 (≈ 344 µM) | 125 (≈ 344 µM) | 125 (≈ 344 µM) | 62.5 (≈ 172 µM) | 250 (≈ 688 µM) | 
3 | CC(=O)N1N=C(c2nc(C(C)C)cs2)OC1c1ccc([N+](=O)[O-])cc1 (configuration not stated) | 125 (≈ 347 µM) | 125 (≈ 347 µM) | 250 (≈ 694 µM) | 250 (≈ 694 µM) | 31.2 (≈ 86.7 µM) | 125 (≈ 347 µM) | 62.5 (≈ 173 µM) | 500 (≈ 1390 µM) | 125 (≈ 347 µM) | 125 (≈ 347 µM) | 
4 | CC(C)c1csc(-c2nnc(S)o2)n1 | 31.2 (≈ 137 µM) | 125 (≈ 550 µM) | 16 (≈ 70.4 µM) | 31.2 (≈ 137 µM) | 31.2 (≈ 137 µM) | 16 (≈ 70.4 µM) | 8 (≈ 35.2 µM) | 31.2 (≈ 137 µM) | 16 (≈ 70.4 µM) | 31.2 (≈ 137 µM) | 
5 | CC(=O)N1N=C(c2nc(C(C)C)cs2)OC1c1ccccc1 (configuration not stated) | 16 (≈ 50.7 µM) | 125 (≈ 396 µM) | 31.2 (≈ 99.1 µM) | 62.5 (≈ 198 µM) | 16 (≈ 50.7 µM) | 62.5 (≈ 198 µM) | 31.2 (≈ 99.1 µM) | 31.2 (≈ 99.1 µM) | 16 (≈ 50.7 µM) | 62.5 (≈ 198 µM) | 
6 | CC(C)c1csc(C(=O)N/N=C/c2ccc([N+](=O)[O-])cc2)n1 | 125 (≈ 393 µM) | 125 (≈ 393 µM) | 125 (≈ 393 µM) | 31.2 (≈ 98.2 µM) | 31.2 (≈ 98.2 µM) | 125 (≈ 393 µM) | 125 (≈ 393 µM) | 125 (≈ 393 µM) | 62.5 (≈ 196 µM) | 250 (≈ 785 µM) | 
7 | C/C(=N/NC(=O)c1nc(C(C)C)cs1)c1ccc(C)cc1 | 250 (≈ 829 µM) | 250 (≈ 829 µM) | 250 (≈ 829 µM) | 250 (≈ 829 µM) | 500 (≈ 1660 µM) | 125 (≈ 415 µM) | 125 (≈ 415 µM) | 125 (≈ 415 µM) | 250 (≈ 829 µM) | 125 (≈ 415 µM) | 
8 | C/C(=N/NC(=O)c1nc(C(C)C)cs1)c1ccc([N+](=O)[O-])cc1 | 250 (≈ 752 µM) | 250 (≈ 752 µM) | 250 (≈ 752 µM) | 250 (≈ 752 µM) | 125 (≈ 376 µM) | 250 (≈ 752 µM) | 125 (≈ 376 µM) | 500 (≈ 1500 µM) | 125 (≈ 376 µM) | 250 (≈ 752 µM) | 
9 | CC(=O)N1N=C(c2nc(C(C)C)cs2)OC1c1ccc(O)cc1 (configuration not stated) | 31.2 (≈ 94.3 µM) | 125 (≈ 377 µM) | 16 (≈ 48.3 µM) | 16 (≈ 48.3 µM) | 16 (≈ 48.3 µM) | 31.2 (≈ 94.3 µM) | 31.2 (≈ 94.3 µM) | 31.2 (≈ 94.3 µM) | 16 (≈ 48.3 µM) | 31.2 (≈ 94.3 µM) | Active
10 | CC(=O)N1N=C(c2nc(C(C)C)cs2)OC1c1ccc(N(C)C)cc1 (configuration not stated) | 16 (≈ 44.6 µM) | 125 (≈ 349 µM) | 31.2 (≈ 87.2 µM) | 16 (≈ 44.6 µM) | 31.2 (≈ 87.2 µM) | 31.2 (≈ 87.2 µM) | 62.5 (≈ 174 µM) | 31.2 (≈ 87.2 µM) | 31.2 (≈ 87.2 µM) | 125 (≈ 349 µM) | 
11 | O=C(O)c1cn(C2CC2)c2cc(N3CCNCC3)c(F)cc2c1=O [CIPROFLOXACIN] | ≤ 5 | ≤ 5 | ≤ 1 | ≤ 1 |  | ≤ 1 |  |  |  | ≤ 5 | 
12 | OC(Cn1cncn1)(Cn1cncn1)c1ccc(F)cc1F [FLUCONAZOLE] |  |  |  |  | ≤ 1 |  |  | ≤ 1 | ≤ 1 |  | 
13 | NNC(=O)c1ccncc1 [ISONIAZID] |  |  |  |  |  |  | 0.25 (≈ 1.82 µM) |  |  |  | 
14 | CCn1cc(C(=O)O)c(=O)c2cc(F)c(N3CCNCC3)cc21 [NORFLOXACIN] | ≤ 5 | ≤ 5 | ≤ 1 | ≤ 1 |  | ≤ 1 |  |  |  | ≤ 5 | 

From ChEMBL document CHEMBL1155277, “Synthesis of new 4-isopropylthiazole hydrazide analogs and some derived clubbed triazole, oxadiazole ring systems--a novel class of potential antibacterial, antifungal and antitubercular agents” (Eur J Med Chem, 2009)
